Calls of active or inactive are those of the source. The calls are words filed in the database; no cut-off is given here.
Key:
[1] = target: T1, Serine racemase (Homo sapiens) (UniProt Q9GZT4); test: (§1) Inhibition of human recombinant N-terminal His-tagged serine racemase expressed in Escherichia coli BL21(DE3) using L-serine as substrate after 10 mins by fluorescence assay
T1 sequence (whole entry): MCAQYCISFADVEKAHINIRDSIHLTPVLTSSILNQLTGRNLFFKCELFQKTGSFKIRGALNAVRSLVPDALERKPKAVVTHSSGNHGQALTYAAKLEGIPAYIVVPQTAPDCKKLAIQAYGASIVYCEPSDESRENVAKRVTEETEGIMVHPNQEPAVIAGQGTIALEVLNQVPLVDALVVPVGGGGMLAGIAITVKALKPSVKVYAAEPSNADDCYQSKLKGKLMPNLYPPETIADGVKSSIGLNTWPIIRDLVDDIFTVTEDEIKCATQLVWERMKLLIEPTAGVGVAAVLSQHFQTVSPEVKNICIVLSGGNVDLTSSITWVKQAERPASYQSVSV
In short: (§2)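 Purified enzyme (30 μg) in 40 mM Tris-HCl pH 8.0, 60 μM pyridoxal phosphate, 1 mM MgCl2, ATP, 1 mM dithiothreitol, 10 mM L-Ser, with compound; 37 °C, 10 min; methanol stop. D-Ser quantified by OPA/Boc-L-cysteine derivatization and reversed-phase HPLC fluorescence (ex 344, em 443 nm).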

Serine racemase = target: T2, Serine racemase (Homo sapiens, UniProt Q9GZT4); test: as §1; in short: as §2
T2 sequence (Q9GZT4 whole entry): T1 sequence (whole entry)

D-amino-acid oxidase [2] = target: T3, D-amino-acid oxidase (Homo sapiens, UniProt P14920); test: Inhibition of human recombinant N-terminal His-tagged DAO expressed in Escherichia coli BL21(DE3) using D-alanine as substrate by colorimetric assay
D-amino-acid oxidase [3] = target: T3, D-amino-acid oxidase; test: Inhibition of human recombinant N-terminal His-tagged DAO expressed in Escherichia coli BL21(DE3) using D-serine as substrate by colorimetric assay
[4] = target: T4, D-aspartate oxidase (Homo sapiens) (UniProt Q99489); test: (§3) Inhibition of human recombinant N-terminal His-tagged DDO expressed in Escherichia coli BL21(DE3) using D-aspartate as substrate by colorimetric assay
T4 sequence (whole entry): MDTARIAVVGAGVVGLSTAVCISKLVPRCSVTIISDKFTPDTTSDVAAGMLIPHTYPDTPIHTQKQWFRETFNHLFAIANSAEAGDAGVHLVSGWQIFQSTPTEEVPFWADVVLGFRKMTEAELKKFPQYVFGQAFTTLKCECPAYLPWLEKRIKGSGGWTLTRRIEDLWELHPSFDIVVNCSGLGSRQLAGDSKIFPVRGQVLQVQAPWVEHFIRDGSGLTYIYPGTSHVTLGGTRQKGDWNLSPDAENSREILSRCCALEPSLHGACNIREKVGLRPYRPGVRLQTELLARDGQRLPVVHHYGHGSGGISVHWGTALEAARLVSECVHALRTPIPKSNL
In short: (§4)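 Purified enzyme (0.23–4.2 μg) with 10 mM D-Asp in air-saturated 40 mM sodium pyrophosphate pH 8.3, 23 U catalase, 60 μM FAD; 37 °C, 10 min; trichloroacetic acid stop; 2-oxo acid measured as 2,4-dinitrophenylhydrazone at A445.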

D-aspartate oxidase = target: T5, D-aspartate oxidase (Homo sapiens, UniProt Q99489); test: as §3; in short: as §4
T5 sequence (Q99489 whole entry): T4 sequence (whole entry)

D-amino-acid oxidase [5] = target: T3, D-amino-acid oxidase; test: Inhibition of human recombinant N-terminal His-tagged DAO expressed in Escherichia coli BL21(DE3) using D-alanine as substrate assessed as residual activity at 10000 uM by colorimetric assay relative to control
In short: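 Purified enzyme (0.23–4.2 μg) in air-saturated 40 mM sodium pyrophosphate pH 8.3, 23 U catalase, 60 μM FAD, 10 mM D-amino acid substrate, with compound; 37 °C, 10 min; stopped with trichloroacetic acid. 2-Oxo acid reacted with 2,4-dinitrophenylhydrazine, A445 read against substrate-free blank.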
Target sequence in this assay (P14920 whole entry, looked up): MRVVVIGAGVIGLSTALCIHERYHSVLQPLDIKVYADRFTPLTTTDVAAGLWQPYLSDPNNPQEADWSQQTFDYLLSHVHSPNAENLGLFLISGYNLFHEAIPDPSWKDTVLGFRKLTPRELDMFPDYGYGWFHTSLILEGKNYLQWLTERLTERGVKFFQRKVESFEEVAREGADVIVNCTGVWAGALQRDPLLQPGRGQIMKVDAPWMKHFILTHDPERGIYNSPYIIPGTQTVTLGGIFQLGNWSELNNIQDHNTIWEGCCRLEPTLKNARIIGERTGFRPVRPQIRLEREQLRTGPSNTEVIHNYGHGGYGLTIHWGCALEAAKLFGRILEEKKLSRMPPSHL

D-amino-acid oxidase [6] = target: T3, D-amino-acid oxidase; test: Inhibition of human recombinant DAO expressed in G418-resistant HEK293/NEO cells assessed as effect on D-alanine level at 83 uM incubated for 30 mins prior to D-alanine addition measured after 24 hrs by HPLC analysis relative to vehicle-treated control; type: cell-based
In short: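 HEK293 cells stably carrying HA-tagged human DAO (clone 293.HA-hDAO-24) or empty vector (293/NEO), seeded at 1 × 10^6. Next day, fresh medium and 83 μM compound or vehicle (5% DMSO solution) for 30 min, then 17 mM D-Ala for 24 h. Cells methanol-extracted; D-/L-Ala by OPA/NAC-derivatized HPLC. Three independent assays, Dunnett test vs vehicle.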
Target sequence in this assay (P14920 whole entry, looked up): as above

HEK293 [7] = test: Effect on L-alanine level in G418-resistant HEK293 cells at 17 uM by HPLC analysis relative to vehicle-treated control; type: functional, cell-based; settings: Homo sapiens
In short: (§5)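 293/NEO (empty-vector, G418-selected) or 293.HA-hDAO-24 (stable N-terminal HA-tagged human DAO) cells, 1 × 10^6 seeded, maintained in DMEM/10% FBS/800 μg/mL G418; next day fresh medium, compound or vehicle (5% DMSO solution) for 30 min, then 17 mM D-Ala for 24 h. Methanol extraction; D-/L-Ala by OPA/NAC derivatization HPLC with fluorescence; mean ± SD of three assays; Dunnett test vs vehicle.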

HEK293 [8] = test: Effect on L-alanine level in G418-resistant HEK293 cells at 83 uM by HPLC analysis relative to vehicle-treated control; type: functional, cell-based; settings: Homo sapiens; in short: as §5
HEK293/NEO [9] = test: Effect on L-alanine level in G418-resistant HEK293/NEO cells at 83 uM by HPLC analysis relative to vehicle-treated control; type: functional, cell-based; settings: Homo sapiens; in short: as §5
[10] = test system: D-amino-acid oxidase (Homo sapiens), P14920 [Y224A]; test: (§6) Inhibition of human recombinant N-terminal His-tagged DAO Y224A mutant expressed in Escherichia coli BL21(DE3) using D-alanine as substrate after 10 mins by Lineweaver-Burk plot analysis
D-amino-acid oxidase [11] = target: D-amino-acid oxidase (Homo sapiens, UniProt P14920, Y224A); test: as §6
[12] = test system: D-amino-acid oxidase (Homo sapiens), P14920 [Y224F]; test: (§7) Inhibition of human recombinant N-terminal His-tagged DAO Y224F mutant expressed in Escherichia coli BL21(DE3) using D-alanine as substrate after 10 mins by Lineweaver-Burk plot analysis
D-amino-acid oxidase [13] = target: D-amino-acid oxidase (Homo sapiens, UniProt P14920, Y224F); test: as §7
D-amino-acid oxidase [14] = target: T3, D-amino-acid oxidase; test: Competitive inhibition of human recombinant N-terminal His-tagged DAO expressed in Escherichia coli BL21(DE3) using D-alanine as substrate by Lineweaver-Burk plot analysis
In short: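 Purified N-terminal His-tagged human DAO from E. coli BL21(DE3)pLysS. Colorimetric 2-oxo acid assay in air-saturated 40 mM sodium pyrophosphate pH 8.3 with catalase, 60 μM FAD and 0.5–40 mM D-Ala, 37 °C for 10 min. Stopped with TCA, derivatized with 2,4-dinitrophenylhydrazine, read at A445. Lineweaver–Burk plots; Ki confirmed by slope replot against inhibitor concentration. Three independent experiments.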
Target sequence in this assay (P14920 whole entry, looked up): as above

D-amino-acid oxidase [15] = target: T3, D-amino-acid oxidase; test: Binding affinity to human recombinant N-terminal His-tagged DAO expressed in Escherichia coli BL21(DE3) at 40 uM after 2 to 30 mins by absorption spectra analysis; settings: 200 uM, in the assay text read “at 200 uM” for “at 40 uM”
In short: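 Purified enzyme at 1.7 μg/μL in 10 mM sodium pyrophosphate pH 8.3 with 2 mM EDTA, 5 mM 2-mercaptoethanol, 10% (v/v) glycerol; wavelength scans at 25 °C before and after compound addition (final 40 μM or 200 μM depending on compound), recorded at indicated times; binding inferred from perturbation of the absorption spectrum.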
Target sequence in this assay (P14920 whole entry, looked up): as above

D-amino-acid oxidase [16] = target: T3, D-amino-acid oxidase; test: Inhibition of human recombinant N-terminal His-tagged DAO expressed in Escherichia coli BL21(DE3) using D-alanine as substrate by Lineweaver-Burk plot analysis
Target sequence in this assay (P14920 whole entry): as the sequence (P14920 whole entry, looked up) above

HEK293/NEO [17] = test: Effect on L-alanine level in G418-resistant HEK293/NEO cells at 17 uM by HPLC analysis relative to vehicle-treated control; type: functional, cell-based; settings: Homo sapiens; in short: as §5
D-amino-acid oxidase [18] = target: T3, D-amino-acid oxidase; settings: HEK293, 83 uM
Target sequence in this assay (P14920 whole entry, looked up): as above

D-amino-acid oxidase [19] = target: T3, D-amino-acid oxidase; test: Binding affinity to human recombinant N-terminal His-tagged DAO expressed in Escherichia coli BL21(DE3) at 200 uM after 2 to 30 mins by absorption spectra analysis
Target sequence in this assay (P14920 whole entry, looked up): as above

Sequence of D-amino-acid oxidase (Homo sapiens), P14920 [Y224A] (P14920 whole entry Y224A): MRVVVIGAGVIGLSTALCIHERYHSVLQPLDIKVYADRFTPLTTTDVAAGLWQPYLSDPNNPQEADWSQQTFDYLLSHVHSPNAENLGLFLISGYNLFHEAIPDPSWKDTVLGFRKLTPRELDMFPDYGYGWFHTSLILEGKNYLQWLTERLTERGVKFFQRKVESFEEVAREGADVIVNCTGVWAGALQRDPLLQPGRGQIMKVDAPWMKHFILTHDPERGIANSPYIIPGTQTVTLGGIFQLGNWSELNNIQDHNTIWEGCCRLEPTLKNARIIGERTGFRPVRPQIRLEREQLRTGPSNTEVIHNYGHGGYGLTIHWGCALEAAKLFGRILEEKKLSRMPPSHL
Sequence of D-amino-acid oxidase (Homo sapiens), P14920 [Y224F] (P14920 whole entry Y224F): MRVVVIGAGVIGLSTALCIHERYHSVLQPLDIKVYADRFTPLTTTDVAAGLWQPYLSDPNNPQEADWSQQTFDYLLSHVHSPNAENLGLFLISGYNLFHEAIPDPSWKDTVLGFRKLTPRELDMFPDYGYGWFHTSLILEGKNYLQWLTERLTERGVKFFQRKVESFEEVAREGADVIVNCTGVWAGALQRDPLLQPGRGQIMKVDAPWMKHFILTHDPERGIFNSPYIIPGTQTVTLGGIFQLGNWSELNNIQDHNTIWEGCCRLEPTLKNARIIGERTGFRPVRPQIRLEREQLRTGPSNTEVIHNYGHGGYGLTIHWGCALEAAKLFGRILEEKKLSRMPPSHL
Sequence of D-amino-acid oxidase (Homo sapiens, UniProt P14920, Y224A) (P14920 whole entry Y224A): as the sequence (P14920 whole entry Y224A) above
Sequence of D-amino-acid oxidase (Homo sapiens, UniProt P14920, Y224F) (P14920 whole entry Y224F): as the sequence (P14920 whole entry Y224F) above

SMILES	inhibition [1]	IC50 (Serine racemase) [µM]	IC50 (D-amino-acid oxidase [2]) [µM]	inhibition (D-amino-acid oxidase [2])	IC50 (D-amino-acid oxidase [3]) [µM]	inhibition [4]	IC50 (D-aspartate oxidase) [µM]	other results
Nc1ccc(-c2nnc(O)o2)cc1	–	–	–	–	> 10000	–	–	–
Oc1cc(-c2ccccc2)no1	–	–	–	–	> 500	–	–	–
Cc1ccccc1-c1nnc(O)o1	Dose-dependent effect	> 5000	298	Dose-dependent effect	199	Dose-dependent effect	> 5000	inhibition (D-amino-acid oxidase [3]): Dose-dependent effect
O=c1[nH]nc(-c2ccccc2)o1	Dose-dependent effect	> 10000	365	Dose-dependent effect	253	Dose-dependent effect	> 10000	–
O=C(O)[C@@H](O)[C@@H](O)C(=O)O	Dose-dependent effect	–	–	–	–	Dose-dependent effect	–	–
Nc1cncc(C(=O)O)c1	–	–	–	–	> 2500	–	–	–
C/C=C/C(=O)O [CROTONIC ACID]	–	> 10000	598	–	357	–	> 10000	inhibition (D-amino-acid oxidase [3]): Dose-dependent effect
O=C(O)C(O)C(O)C(=O)O (stereo not drawn)	–	2820	–	–	> 10000	–	3920	–
CNCC(=O)c1ccc(O)c(O)c1 [ADRENALONE]	–	–	–	–	> 1000	–	–	–
Oc1nc(-c2ccccc2)no1	–	–	–	–	> 5000	–	–	–
O=C(O)CC(=O)O [MALONIC ACID]	Dose-dependent effect	24.9	–	–	> 10000	Dose-dependent effect	1350	Activity (D-amino-acid oxidase [15]): inactive

Further lines, with some results ahead:

inhibition [1]	IC50 (Serine racemase) [µM]	IC50 (D-amino-acid oxidase [2]) [µM]	inhibition (D-amino-acid oxidase [2])	IC50 (D-amino-acid oxidase [3]) [µM]	inhibition [4]	IC50 (D-aspartate oxidase) [µM]	SMILES	other results
Dose-dependent effect	5010	1450	Dose-dependent effect	900	Dose-dependent effect	> 10000	O=C(O)c1cc2c(s1)CCCC2	–
–	–	–	–	> 2500	–	–	O=C(O)c1cn2ccccc2n1	–
–	–	–	–	> 100	–	–	O=C(O)c1cc2c([nH]1)CCCC2	–
Dose-dependent effect	8390	> 10000	Dose-dependent effect	6270	Dose-dependent effect	> 10000	O=C(O)/C=C/c1cccc(O)c1	Activity (D-amino-acid oxidase [5]): 51.5%; inhibition (D-amino-acid oxidase [3]): Dose-dependent effect
Dose-dependent effect	5280	59.8	Dose-dependent effect	28.5	Dose-dependent effect	> 10000	O=C(O)c1cc2c(s1)CCC2	inhibition (D-amino-acid oxidase [6]): inactive; Activity (HEK293 [7]): inactive; Activity (HEK293 [8]): inactive; Activity (HEK293/NEO [9]): inactive; inhibition [10]: Dose-dependent effect; Ki (D-amino-acid oxidase [11]): 4.59 µM; inhibition [12]: Dose-dependent effect; Ki (D-amino-acid oxidase [13]): 14.4 µM; inhibition (D-amino-acid oxidase [14]): Active; Activity (D-amino-acid oxidase [15]): Active; inhibition (D-amino-acid oxidase [3]): Dose-dependent effect; Ki (D-amino-acid oxidase [16]): 9.92 µM
–	–	–	–	> 1000	–	–	O=C(O)C1=CN2CCN=C2C=C1	–
–	–	–	–	> 2500	–	–	O=C(O)c1ccc[n+]([O-])c1 [OXINIACIC ACID]	–
Dose-dependent effect	5160	3720	Dose-dependent effect	1830	Dose-dependent effect	> 10000	CCCc1cc(C(=O)O)sc1C	–
–	–	–	–	> 10000	–	–	NC[C@H](O)c1ccc(O)c(O)c1 [NOREPINEPHRINE]	–
–	–	–	–	> 10000	–	–	O=C(O)c1ccc2cccnc2n1	–
Dose-dependent effect	> 10000	0.943	Dose-dependent effect	0.44	Dose-dependent effect	7580	O=c1oc2ccccc2cc1O [3-HYDROXYCOUMARIN]	inhibition (D-amino-acid oxidase [6]): inactive; Activity (HEK293 [7]): inactive; Activity (HEK293/NEO [17]): inactive; Activity (HEK293 [8]): inactive; Activity (HEK293/NEO [9]): inactive; inhibition [10]: Dose-dependent effect; Ki (D-amino-acid oxidase [11]): 3.69 µM; inhibition [12]: Dose-dependent effect; Ki (D-amino-acid oxidase [13]): 0.265 µM; inhibition (D-amino-acid oxidase [14]): Active; inhibition (D-amino-acid oxidase [3]): Dose-dependent effect; inhibition (D-amino-acid oxidase [18]): Active; Ki (D-amino-acid oxidase [16]): 0.156 µM; Activity (D-amino-acid oxidase [19]): Active
Dose-dependent effect	5720	1100	Dose-dependent effect	666	Dose-dependent effect	> 10000	CCc1cc(C(=O)O)sc1C	–
Dose-dependent effect	8210	–	Dose-dependent effect	–	Dose-dependent effect	> 10000	O=C(O)c1ccsc1	inhibition (D-amino-acid oxidase [6]): inactive; Activity (HEK293 [7]): inactive; Activity (HEK293/NEO [17]): inactive; Activity (HEK293 [8]): inactive; Activity (HEK293/NEO [9]): inactive; inhibition [10]: Dose-dependent effect; inhibition [12]: Dose-dependent effect; inhibition (D-amino-acid oxidase [14]): Active; inhibition (D-amino-acid oxidase [3]): Dose-dependent effect; inhibition (D-amino-acid oxidase [18]): Active; Activity (D-amino-acid oxidase [19]): Active

Source: ChEMBL document CHEMBL2321703, “Identification of novel D-amino acid oxidase inhibitors by in silico screening and their functional characterization in vitro” (J Med Chem, 2013)
